# Test results from ChEMBL document CHEMBL1126068, “Renin inhibitors containing C-termini derived from mercaptoheterocycles” (J Med Chem, 1992).
# Experiments:
# Renin = target: T1, Renin (Homo sapiens, UniProt P00797); experiment: The compound was tested in vitro for inhibition of human plasma renin.; type: cell-free
# T1 sequence (P00797 whole entry): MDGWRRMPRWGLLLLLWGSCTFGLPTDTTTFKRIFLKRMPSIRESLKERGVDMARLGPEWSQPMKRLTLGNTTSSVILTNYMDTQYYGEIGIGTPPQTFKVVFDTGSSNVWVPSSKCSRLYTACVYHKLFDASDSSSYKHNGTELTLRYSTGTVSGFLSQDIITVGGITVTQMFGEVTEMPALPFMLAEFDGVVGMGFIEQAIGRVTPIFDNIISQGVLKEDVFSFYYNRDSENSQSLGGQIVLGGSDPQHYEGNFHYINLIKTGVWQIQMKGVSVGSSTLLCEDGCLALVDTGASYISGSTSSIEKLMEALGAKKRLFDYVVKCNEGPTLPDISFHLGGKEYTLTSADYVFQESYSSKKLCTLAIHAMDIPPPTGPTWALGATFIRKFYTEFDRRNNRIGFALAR
# Procedure, shortened: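 Lyophilized human plasma was reconstituted in distilled water on the assay day. Angiotensin I was measured by radioimmunoassay (commercial kit) at pH 7.4 in phosphate buffer, 37 °C, with PMSF to block angiotensinases. Inhibitors came from a 1 mM DMF stock serially diluted to 3–5 concentrations, run in duplicate and averaged. IC50 was calculated by linear regression.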
# [1] = Inhibition of plasma renin determined at Peak change in mean arterial pressure at the dose of 0.88 mg/kg administered through intravenously in Rhesus monkeys.; type: functional; details: Cercopithecidae, route intravenous
# Procedure, shortened: (§1)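 Conscious male and female rhesus monkeys kept on a low-sodium diet, given furosemide the evening before, and fasted 18 h before and during the study. MAP was read directly and blood drawn for PRA through chronic arterial access ports. Compound was given IV via venous catheter in 0.05% acetic acid/5% dextrose/H2O, 20 min after a vehicle control. Time courses were plotted and peak changes taken; N = 2.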
# [2] = Peak change in mean arterial pressure (average) at the dose of 0.88 mg/kg administered through intravenously in Rhesus monkeys.; type: functional, Cercopithecidae, Artery; details: route intravenous; procedure, shortened: as §1
# [3] = Peak change in heart rate (average) at the dose of 0.88 mg/kg administered through intravenously in Rhesus monkeys.; type: functional, Cercopithecidae; details: route intravenous; procedure, shortened: as §1
# [4] = Peak change in mean arterial pressure (average) at the dose of 0.34 mg/kg administered through intravenously in Rhesus monkeys.; type: functional, Cercopithecidae, Artery; details: route intravenous; procedure, shortened: as §1
# [5] = Inhibition of plasma renin determined at Peak change in mean arterial pressure at the dose of 0.34 mg/kg administered through intravenously in Rhesus monkeys.; type: functional; details: Cercopithecidae, route intravenous; procedure, shortened: as §1
# [6] = Peak change in heart rate (average) at the dose of 0.34 mg/kg administered through intravenously in Rhesus monkeys.; type: functional, Cercopithecidae; details: route intravenous; procedure, shortened: as §1
# [7] = Peak change in heart rate (average) at the dose of 1.19 mg/kg administered through intravenously in Rhesus monkeys.; type: functional, Cercopithecidae; details: route intravenous; procedure, shortened: as §1
# [8] = Inhibition of plasma renin determined at Peak change in mean arterial pressure at the dose of 1.19 mg/kg administered through intravenously in Rhesus monkeys.; type: functional; details: Cercopithecidae, route intravenous; procedure, shortened: as §1
# [9] = Peak change in mean arterial pressure (average) at the dose of 1.19 mg/kg administered through intravenously in Rhesus monkeys.; type: functional, Cercopithecidae, Artery; details: route intravenous; procedure, shortened: as §1
# [10] = Inhibition of plasma renin determined at Peak change in mean arterial pressure at the dose of 0.39 mg/kg administered through intravenously in Rhesus monkeys.; type: functional; details: Cercopithecidae, route intravenous; procedure, shortened: as §1
# [11] = Peak change in heart rate (average) at the dose of 0.39 mg/kg administered through intravenously in Rhesus monkeys.; type: functional, Cercopithecidae; details: route intravenous; procedure, shortened: as §1
# [12] = Peak change in mean arterial pressure (average) at the dose of 0.39 mg/kg administered through intravenously in Rhesus monkeys.; type: functional, Cercopithecidae, Artery; details: route intravenous; procedure, shortened: as §1
# [13] = Peak change in heart rate (average) at the dose of 0.35 mg/kg administered through intravenously in Rhesus monkeys.; type: functional, Cercopithecidae; details: route intravenous; procedure, shortened: as §1
# [14] = Inhibition of plasma renin determined at Peak change in mean arterial pressure at the dose of 0.35 mg/kg administered through intravenously in Rhesus monkeys.; type: functional; details: Cercopithecidae, route intravenous; procedure, shortened: as §1
# [15] = Peak change in mean arterial pressure (average) at the dose of 0.35 mg/kg administered through intravenously in Rhesus monkeys.; type: functional, Cercopithecidae, Artery; details: route intravenous; procedure, shortened: as §1
# [16] = Peak change in mean arterial pressure (average) at the dose of 0.40 mg/kg administered through intravenously in Rhesus monkeys.; type: functional, Cercopithecidae, Artery; details: dose 0.4 mg/kg; route intravenous; procedure, shortened: as §1
# [17] = Inhibition of plasma renin determined at Peak change in mean arterial pressure at the dose of 0.40 mg/kg administered through intravenously in Rhesus monkeys.; type: functional; details: Cercopithecidae, route intravenous; procedure, shortened: as §1
# [18] = Peak change in heart rate (average) at the dose of 0.40 mg/kg administered through intravenously in Rhesus monkeys.; type: functional, Cercopithecidae; details: dose 0.4 mg/kg; route intravenous; procedure, shortened: as §1
# [19] = Peak change in heart rate (average) at the dose of 0.42 mg/kg administered through intravenously in Rhesus monkeys.; type: functional, Cercopithecidae; details: route intravenous; procedure, shortened: as §1
# [20] = Peak change in mean arterial pressure (average) at the dose of 0.42 mg/kg administered through intravenously in Rhesus monkeys.; type: functional, Cercopithecidae, Artery; details: route intravenous; procedure, shortened: as §1
# [21] = Inhibition of plasma renin determined at Peak change in mean arterial pressure at the dose of 0.42 mg/kg administered through intravenously in Rhesus monkeys.; type: functional; details: Cercopithecidae, route intravenous; procedure, shortened: as §1
# [22] = Peak change in mean arterial pressure (average) at the dose of 0.44 mg/kg administered through intravenously in Rhesus monkeys.; type: functional, Cercopithecidae, Artery; details: route intravenous; procedure, shortened: as §1
# [23] = Inhibition of plasma renin determined at Peak change in mean arterial pressure at the dose of 0.44 mg/kg administered through intravenously in Rhesus monkeys.; type: functional; details: Cercopithecidae, route intravenous; procedure, shortened: as §1
# [24] = Peak change in heart rate (average) at the dose of 0.44 mg/kg administered through intravenously in Rhesus monkeys.; type: functional, Cercopithecidae; details: route intravenous; procedure, shortened: as §1
Compound,IC50 (Renin) [nM],other results
CC(C)(C)OC(=O)N[C@@H](Cc1ccccc1)C(=O)N[C@@H](Cc1c[nH]cn1)C(=O)N[C@@H](CC1CCCCC1)[C@@H](O)CSc1nnc(Nc2ccccc2)s1,3310,
Cn1cnnc1SC[C@H](O)[C@H](CC1CCCCC1)NC(=O)[C@H](Cc1c[nH]cn1)NC(=O)[C@H](Cc1ccccc1)NC(=O)OC(C)(C)C,81,inhibition in vivo at 0.88 mg/kg [1]: 90%; Peak deltaMAP [2]: -9 mmHg; Peak deltaHR [3]: 17 beats min-1
CC(C)(C)OC(=O)N[C@@H](Cc1ccccc1)C(=O)N[C@@H](Cc1cnc[nH]1)C(=O)N[C@@H](CC1CCCCC1)[C@@H](O)CSc1ccccn1,198,
CC(C)(C)OC(=O)N[C@@H](Cc1ccccc1)C(=O)N[C@@H](Cc1c[nH]cn1)C(=O)N[C@@H](CC1CCCCC1)[C@@H](O)CSc1nnnn1CCc1ccncc1,31,Peak deltaMAP [4]: -22 mmHg; inhibition in vivo at 0.34 mg/kg [5]: 95%; Peak deltaHR [6]: 1 beats min-1
CC(C)(C)OC(=O)N[C@@H](Cc1ccccc1)C(=O)N[C@@H](Cc1c[nH]cn1)C(=O)N[C@@H](CC1CCCCC1)[C@@H](O)CSc1ncc2ccccn12,708,
CC(C)(C)OC(=O)N[C@@H](Cc1ccccc1)C(=O)N[C@@H](Cc1c[nH]cn1)C(=O)N[C@@H](CC1CCCCC1)[C@@H](O)CSC1CCCCC1,289,
Cn1nc(C(F)(F)F)nc1SC[C@H](O)[C@H](CC1CCCCC1)NC(=O)[C@H](Cc1c[nH]cn1)NC(=O)[C@H](Cc1ccccc1)NC(=O)OC(C)(C)C,392,
Cn1ccnc1SC[C@H](O)[C@H](CC1CCCCC1)NC(=O)[C@H](Cc1c[nH]cn1)NC(=O)[C@H](Cc1ccccc1)NC(=O)OC(C)(C)C,124,Peak deltaHR [7]: -3 beats min-1; inhibition in vivo at 1.19 mg/kg [8]: 75%; Peak deltaMAP [9]: -8.5 mmHg
C[n+]1ccc(CCn2nnnc2SC[C@H](O)[C@H](CC2CCCCC2)NC(=O)[C@H](Cc2c[nH]cn2)NC(=O)[C@H](Cc2ccccc2)NC(=O)OC(C)(C)C)cc1,678,
CC(C)(C)OC(=O)N[C@@H](Cc1ccccc1)C(=O)N[C@@H](Cc1c[nH]cn1)C(=O)N[C@@H](CC1CCCCC1)[C@@H](O)CSc1nnnn1CCc1ccc(O)cc1,33,
Cn1c(SC[C@H](O)[C@H](CC2CCCCC2)NC(=O)[C@H](Cc2c[nH]cn2)NC(=O)[C@H](Cc2ccccc2)NC(=O)OC(C)(C)C)nnc1C(F)(F)F,39,inhibition in vivo at 0.39 mg/kg [10]: 85%; Peak deltaHR [11]: -5 beats min-1; Peak deltaMAP [12]: -11 mmHg
CC(C)(C)OC(=O)N[C@@H](Cc1ccccc1)C(=O)N[C@@H](Cc1c[nH]cn1)C(=O)N[C@@H](CC1CCCCC1)[C@@H](O)CS(=O)(=O)c1nnnn1CCc1cc[n+]([O-])cc1,37,Peak deltaMAP [16]: -12 mmHg; inhibition in vivo at 0.4 mg/kg [17]: 98%; Peak deltaHR [18]: 23 beats min-1
CC(C)(C)OC(=O)N[C@@H](Cc1ccccc1)C(=O)N[C@@H](Cc1c[nH]cn1)C(=O)N[C@@H](CC1CCCCC1)[C@@H](O)CSc1nnnn1CCN1CCOCC1,39,Peak deltaHR [19]: -8 beats min-1; Peak deltaMAP [20]: -10.5 mmHg; inhibition in vivo at 0.42 mg/kg [21]: 90%
C=CCn1c(SC[C@H](O)[C@H](CC2CCCCC2)NC(=O)[C@H](Cc2c[nH]cn2)NC(=O)[C@H](Cc2ccccc2)NC(=O)OC(C)(C)C)nnc1C(F)(F)F,206,
CC(C)(C)OC(=O)N[C@@H](Cc1ccccc1)C(=O)N[C@@H](Cc1c[nH]cn1)C(=O)N[C@@H](CC1CCCCC1)[C@@H](O)CSc1nnc(C(F)(F)F)n1CCc1ccncc1,41,Peak deltaMAP [22]: -10 mmHg; inhibition in vivo at 0.44 mg/kg [23]: 93%; Peak deltaHR [24]: -1 beats min-1

# The next lines start with results.
IC50 (Renin) [nM],Compound,other results
207,CCOC(=O)Cn1nnnc1SC[C@H](O)[C@H](CC1CCCCC1)NC(=O)[C@H](Cc1cnc[nH]1)NC(=O)[C@H](Cc1ccccc1)NC(=O)OC(C)(C)C,
314,CC(C)(C)OC(=O)N[C@@H](Cc1ccccc1)C(=O)N[C@@H](Cc1cnc[nH]1)C(=O)N[C@@H](CC1CCCCC1)[C@@H](O)CSc1nnnn1CC(=O)NCCN1CCOCC1,
359,CN1CCN(C(=O)Cn2nnnc2SC[C@H](O)[C@H](CC2CCCCC2)NC(=O)[C@H](Cc2c[nH]cn2)NC(=O)[C@H](Cc2ccccc2)NC(=O)OC(C)(C)C)CC1,
145,CN(C)CCn1nnnc1SC[C@H](O)[C@H](CC1CCCCC1)NC(=O)[C@H](Cc1cnc[nH]1)NC(=O)[C@H](Cc1ccccc1)NC(=O)OC(C)(C)C,
1290,CN(C)CCNC(=O)Cn1nnnc1SC[C@H](O)[C@H](CC1CCCCC1)NC(=O)[C@H](Cc1c[nH]cn1)NC(=O)[C@H](Cc1ccccc1)NC(=O)OC(C)(C)C,
240,Cc1ccnc(SC[C@H](O)[C@H](CC2CCCCC2)NC(=O)[C@H](Cc2cnc[nH]2)NC(=O)[C@H](Cc2ccccc2)NC(=O)OC(C)(C)C)n1,
32,Cn1nnnc1SC[C@H](O)[C@H](CC1CCCCC1)NC(=O)[C@H](Cc1c[nH]cn1)NC(=O)[C@H](Cc1ccccc1)NC(=O)OC(C)(C)C,Peak deltaHR [13]: -5 beats min-1; inhibition in vivo at 0.35 mg/kg [14]: 89%; Peak deltaMAP [15]: -9 mmHg
396,CC(C)(C)OC(=O)N[C@@H](Cc1ccccc1)C(=O)N[C@@H](Cc1cnc[nH]1)C(=O)N[C@@H](CC1CCCCC1)[C@@H](O)CSc1nnnn1CC(=O)O,
448,CC(C)(C)OC(=O)N[C@@H](Cc1ccccc1)C(=O)N[C@@H](Cc1cnc[nH]1)C(=O)N[C@@H](CC1CCCCC1)[C@@H](O)CSc1nnnn1CC(N)=O,
